In BindingDB's records for doi:10.1016/j.ejmech.2017.02.062 (Padmashri Vikhe Patil College of Arts, 2017):

What was measured:
[1] = molecular target: T1, Retinoblastoma-associated protein (Homo sapiens, UniProt P06400); experiment: ChEBML_1684306
T1 sequence (P06400 whole entry): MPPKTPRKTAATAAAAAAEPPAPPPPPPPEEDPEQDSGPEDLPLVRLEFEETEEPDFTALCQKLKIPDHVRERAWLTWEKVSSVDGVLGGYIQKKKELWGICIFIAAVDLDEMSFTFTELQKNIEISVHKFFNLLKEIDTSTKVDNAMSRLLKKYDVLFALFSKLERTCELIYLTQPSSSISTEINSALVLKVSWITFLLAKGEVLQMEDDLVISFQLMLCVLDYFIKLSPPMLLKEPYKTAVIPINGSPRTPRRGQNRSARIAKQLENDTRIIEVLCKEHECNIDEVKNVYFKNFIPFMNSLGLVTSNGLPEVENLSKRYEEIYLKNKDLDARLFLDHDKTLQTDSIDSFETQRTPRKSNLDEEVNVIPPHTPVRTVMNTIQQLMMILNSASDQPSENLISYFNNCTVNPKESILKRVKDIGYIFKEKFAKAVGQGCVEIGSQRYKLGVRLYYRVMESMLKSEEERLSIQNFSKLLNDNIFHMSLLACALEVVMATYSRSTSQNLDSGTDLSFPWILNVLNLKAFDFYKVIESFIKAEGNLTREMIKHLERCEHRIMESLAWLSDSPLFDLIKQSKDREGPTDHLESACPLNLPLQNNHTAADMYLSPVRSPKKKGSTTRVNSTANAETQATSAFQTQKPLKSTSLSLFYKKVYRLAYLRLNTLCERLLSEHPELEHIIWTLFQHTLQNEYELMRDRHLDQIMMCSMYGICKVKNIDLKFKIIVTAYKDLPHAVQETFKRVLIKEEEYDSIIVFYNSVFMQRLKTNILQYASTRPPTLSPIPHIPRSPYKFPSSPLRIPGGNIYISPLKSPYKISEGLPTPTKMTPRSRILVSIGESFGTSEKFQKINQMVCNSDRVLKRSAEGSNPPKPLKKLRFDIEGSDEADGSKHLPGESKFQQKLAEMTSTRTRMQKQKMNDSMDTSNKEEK

[2] = molecular target: T1, Retinoblastoma-associated protein; experiment: Inhibition of retinoblastoma protein phosphorylation in human MDA-MB-231 cells after 16 hrs by Hoechst 33342 staining based fluorescence assay
Procedure, shortened: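 Fixation in 3.7% formaldehyde, 0.1% Triton X permeabilization, anti-pRb primary with Dylight 549 secondary; nuclei counterstained with Hoechst 33342; high-content imaging on ArrayScan reader.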

Compound | IC50 [1] [µM] | IC50 [2] [µM]
O=S(=O)(NC1CCCc2c1[nH]c1ccccc21)c1cccnc1 (stereo not drawn) | > 100 | 
c1ccc2c3c([nH]c2c1)CC(NC1CCCC1)CC3 (stereo not drawn) | 10 | 
O=C(NC1CCc2c([nH]c3ccccc23)C1)c1cccc(F)c1 (stereo not drawn) | 100 | 
Cc1ccc2[nH]c3c(c2c1)CCC(NCc1ccccc1)C3 (stereo not drawn) | 2.2 | 
Cc1ccc(CNC2CCc3c([nH]c4ccc(C)cc34)C2)cc1 (stereo not drawn) | 2.9 | 
O=S(=O)(NC1CCc2c([nH]c3ccccc23)C1)c1ccc(F)cc1 (stereo not drawn) | 9.5 | 
O=S(=O)(NC1CCc2c([nH]c3ccccc23)C1)c1cccnc1 (stereo not drawn) | > 100 | 
CC1CCC(NC2CCCc3c2[nH]c2ccccc32)C1 (stereo not drawn) |  | 15
N#Cc1ccc(S(=O)(=O)NC2CCc3c([nH]c4ccccc34)C2)cc1 (stereo not drawn) | > 100 | 
O=S(=O)(NC1CCCc2c1[nH]c1ccccc21)c1ccc(F)cc1 (stereo not drawn) | 9.2 | 
CC1CCC(NC2CCc3c([nH]c4ccccc34)C2)C1 (stereo not drawn) | 17.3 | 
CC1CCC(NC2CCCc3c2[nH]c2ccc([N+](=O)[O-])cc32)C1 (stereo not drawn) | 4.81 | 
c1ccc2c3c([nH]c2c1)C(NC1CCCC1)CCC3 (stereo not drawn) | 10 | 
c1ccc2c3c([nH]c2c1)CC(NC1CCCCC1)CC3 (stereo not drawn) | 11 | 
COc1cccc(C(=O)NC2CCc3c([nH]c4ccccc34)C2)c1 (stereo not drawn) | > 100 | 
c1ccc2c3c([nH]c2c1)C(NC1CCCCC1)CCC3 (stereo not drawn) | 15 | 
c1ccc2c3c([nH]c2c1)CC(NC1CCOCC1)CC3 (stereo not drawn) | > 100 | 
O=C(NC1CCc2c([nH]c3ccccc23)C1)c1ccccc1F (stereo not drawn) | > 100 | 
Cc1ccc2[nH]c3c(c2c1)CCC(NC1CCC(C)C1)C3 (stereo not drawn) | 2 | 
c1ccc(CNC2CCc3c([nH]c4ccccc34)C2)cc1 (stereo not drawn) | 6.92 | 
N#Cc1ccc(S(=O)(=O)NC2CCCc3c2[nH]c2ccccc32)cc1 (stereo not drawn) | > 100 | 
Cc1ccc(CNC2CCc3c(n(C)c4ccccc34)C2)cc1 (stereo not drawn) | 3.5 | 
Cc1ccc(CNC2CCc3c([nH]c4ccccc34)C2)cc1 (stereo not drawn) | 4.1 | 
